According to the EternaBench riboswitch data:

Test system: MS2 coat protein
Assay: apparent Kd, MS2 coat protein; higher = weaker binding; RNA-MaP array; FMN 200 µM where present
Summary of the method: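 The apparent Kd is the median of filtered binding-curve fits, one per cluster, to green signal normalised to red-channel RNA signal and control-cluster median Fmax. The clusters were on Illumina sequencing chips, and stalled E. coli RNA polymerase had transcribed the designs on them. Titration used SNAP-549-labelled MS2 coat protein from 0.7 or 1.5 nM, doubling to 3 µM, without and then with constant ligand, in 100 mM Tris-HCl pH 7.5, 80 mM KCl, 4 mM MgCl2, BSA, DTT, yeast tRNA and Tween-20.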

[1] = designed as: OFF switch for flavin mononucleotide, no ligand
[2] = ligand present: flavin mononucleotide, designed as: OFF switch for flavin mononucleotide
[3] = designed as: ON switch for flavin mononucleotide, no ligand
[4] = ligand present: flavin mononucleotide, designed as: ON switch for flavin mononucleotide

| Sequence | apparent Kd [1] [nM] | apparent Kd [2] [nM] | apparent Kd [3] [nM] | apparent Kd [4] [nM] |
| --- | --- | --- | --- | --- |
| GGAUGUCAAAGACAUCCAAUUCGAACAUGAGGAUCACCCAUGUAGGAUAUGCUACUCAAAGAGUAGCAGAAGGACAUGUGCCUU | 30.6 | 213 | – | – |
| UAUUUUUAUGUAAGGAUAUGGGUUUGGUUGCGGGCUUAGAAGGUACAUGAGGAUCACCCAUGUAUUUUGUGCAU | 32.8 | 35.3 | – | – |
| GGUACCAUCGCAGGAUAUGCUUUCCUUUGGGAAGCAGAAGGGUGUAACAUGAGGAUCACCCAUGUGGUGCCAGGGCGUGAGCCU | – | – | 862 | 48.7 |
| AUGGUUGUCGUAGGAUAUGUAGGAUAUUCCUACAUGAGGAUCACCCAUGUUCGCAUGGAAGAAGGACAGAAGGACGAUGACCAU | – | – | 1150 | 9.7 |
| AAUAAUAGCGAGGAUAUCGUAUCGGAAACGAUACGAGAAGGCGUAACAUGAGGAUCACCCAUGUUCCUCAAUAA | 38 | 313 | – | – |
| ACGUUAAUUCGAGGAUAUCGGUGAUAUAAUUUACGAGAAGGCGAUAAUUGUGAUAAACUUAUAGACAUGAGGAUCACCCAUGUA | – | – | 42.6 | 39.2 |
| AAAAAACAUGAGGAUCACCCAUGUAAAAAAAACACAGGAUAUCCCUUUUUUAAAAAAAAAGGAGAAGGGUGAAAAA | – | – | 41.6 | 32.9 |
| GUUCAAGUAAAGGAUAUGUAGAGCCGCGAGGCCGCAGAAGGUUGCACAUGAGGAUCACCCAUGUCGUCUCUGAU | 17.1 | 21.2 | – | – |
| CUUAUAAUUGAAGGAUAUCUAUAUCCAACAUGAGGAUCACCCAUGUUGAGGAUCACCCAUGUAAAGGAGAAGGUUAAUUAUAAG | – | – | 104 | 22.7 |
| GGGUACAUCGGAGGAUAUCAUGUAAAUACAUGAGGAUCACCCAUGUCGAUGGAGACAUCGGAGAUUGAGAAGGCCGAUGUCCCG | – | – | 194 | 7.99 |
| ACUGCAUAGGCAGGAUAUGCAAAAGCAGAUGCAAAGCAUUUGUAAAACACAUGAGGAUCACCCAUGUAGAAGGGCCUGUGCAGU | 21 | 20.7 | – | – |
| UUAAUUUAAUGAUAUUAUGACAUUAGAAGGCUGUACAUGUUGAUACAUGAGGAUCACCCAUGUAUAGAGGAUAUAGACAAUUUU | 33.2 | 89 | – | – |
| UCCGCUCGAGGAUAUACAUGAGGAUCACCCAUGUUUCCCUGUUGUUUGGCCUUAGGAUGUAGAAGGCGACGUUA | 17.7 | 17.8 | – | – |
| CCUCGUCACAUUAACAUGAGGAUCACCCAUGUCAAAAGACAUGAGGAUAUGCAUCCUAAUUGGAUGCAGAAGGCAUGGACGAGG | – | – | 474 | 36.5 |
| ACUUUAUUUGAGAAGGUGAAGUGGAAACAUGAGGAUCACCCAUGUAUUAGGAAGCCUAAUUUUAUCAAGGAUAUCAAAUAAAGA | – | – | 7.93 | 8.04 |
| CCCAAACUUGGGUUUGGUGGUGCAUAGGAUAUGCUUGAACAUGAGGAUCACCCAUGUACUAUUGUGCAGAAGGGUGCAUGGCAA | – | – | 401 | 29.1 |
| UGCUACGUUUCGUAGCAGCUAGGUGAGGAUAUUCAAUUUUUCACAUGAGGAUCACCCAUGUAUGUGAAGAAGGCGCCUAGAAAU | – | – | 12.8 | 4.8 |
| AUGGUACAUGAGGAUCACCCAUGUUAGGAUAUCGCGUGAGGUAAAACUUACACACACACGAGAAGGGACGACAU | 65.2 | 46.7 | – | – |
| AAGCGAGGGACAGGAUAUGCAGCGAAACUCGCCGCAGAAGGGUCGACAUGAGGAUCACCCAUGUCCUUACGCUCCAAGUAGUGG | – | – | 232 | 299 |
| AGAUCGAUUGUGAGGAUAUUGACCGGACGACCCAUCGAGAAGGCACAUGAGGAUCACCCAUGUGAGUCGGUUUA | 14.9 | 18.2 | – | – |
| UCGGCGCGAGGAUAUGCGGUUUGUGCUUCGGGCCCUCGCGUACAUGAGGAUCACCCAUGUAGAAGGCGCGCCGC | 201 | 123 | – | – |
| UUAUUUUUUGAGGAUAUGCGACGUUUUUUCGUCGUAGAAGGCGAUACAUGAGGAUCACCCAUGUUUAUGGGCAU | 89.7 | 157 | – | – |
| UCAUGGUAGCAGGAUAUGCUUGUUUUUUUUUUUGCAGAAGGGCUUACAUGAGGAUCACCCAUGUGUUAGGUCUA | 25.2 | 30.8 | – | – |
| GCGGAACAUGAGGAUCACCCAUGUAUCCGAAAUAUGGACUCACAGGAUAUCCCGAGUUGCCAGUCGGAGAAGGGUGACUCCAGC | – | – | 12.3 | 8.09 |
| UGGUACUAGGGAGGAUAUGGGAACAUACAUGAGGAUCACCCAUGUUUAAGAAUGCCGAGAGGCAACUAGAAGGCCCUAGUACCU | – | – | 15.7 | 4.96 |
| AAACGCCAACAUGAGGAUCACCCAUGUUCUAGUUUAGGGUCGCAGGAUAUGACUUCGAAGCUUAGUCAGAAGGGUGAAUCCACA | – | – | 14.5 | 10.5 |
| UUACAGCACGGGUAGGAUAUGUAGGGUGGUACAUGAGGAUCACCCAUGUAUCCACCCUUCUAACGGCAGAAGGGCCUGUCGCUGC | – | – | 31.8 | 20.9 |
| AUGCUUAUCGAAGGAUAUGGUUACAUGAGGAUCACCCAUGUUAUGCUUGGUUACUUGUUUAGUUUCCAGAAGGUCGAUUAGUUG | 71 | 172 | – | – |

| Sequence | apparent Kd [1] [nM] | apparent Kd [2] [nM] | apparent Kd [3] [nM] | apparent Kd [4] [nM] |
| --- | --- | --- | --- | --- |
| AUAGUGGUUUUCUGGAUGUUGAACAUGAGGAUCACCCAUGUAGAGGAUAUCCACGGAAAUCCGUAGGAGAAGGCUGGUGGAAAA | 15.6 | 26.7 | – | – |
| AGGUAACAUGAGGAUCACCCAUGUCAGGAUAUCAUGAAGAGUAGAUUAGAGGAGAGGUUGAGAAGGGACUAUAU | 59.9 | 35.3 | – | – |
| UUUUCCGGGCAGAAGGGUCCUCACAUGAGGAUCACCCAUGUAAACGCGGAUAGGAUAUGCCACUGGGCUCGAUAAGAGUGGUUC | – | – | 409 | 160 |
| ACUAGAUGAGGAUAUGCAUGUUUUCGUGUUCUUCUAGAUUAACAUGAGGAUCACCCAUGUAGAAGGCGUCAAUU | 41.5 | 132 | – | – |
| CGUCGAUACCAGAAGGACAUGAGGAUCACCCAUGUAGGAUAUGGGUGACCGGGAUGGUGGACACGGUGCCCGGGCACAUGCGAC | – | – | 81.8 | 14.9 |
| GGGUGACAUGAGGAUCACCCAUGUCAGGAUAUGCGCGCGCGCGCGAAAGUGUGUGUGUGUAGAAGGGACUGCCC | 49.6 | 81.2 | – | – |
| UAAUAUUUAUAAUAUUAUUACAUUAGAAGGCAAGACAUGUGGAUACAUGAGGAUCACCCAUGUAUUGAGGAUAUAGACAUAUAU | 14.6 | 21.7 | – | – |
| GGGUACAUCCGAGGAUAUCAUGUAAAUACAUGAGGAUCACCCAUGUCGAUGGAGACAUCGGAGAUUGAGAAGGCCGAUGUACCG | – | – | 344 | 22.9 |
| GGAUGACAAAGUCAUCCAAAUCGAACAUGAGGAUCACCCAUGUAGGAUAUGGUACUCAAAGAGUACCAGAAGGACAUGUGCUUU | 40 | 191 | – | – |
| UAGGUGGAAGGAUAUACAUAUGGCCUAUGAGAUACUUCACGACAUGAGGAUCACCCAUGUAGAAGGUCUACCGU | 17.9 | 39.4 | – | – |
| AAUAACAGAGGAUAUACUGUUUUAUGUAUUUAUUAUUUUGAACAUGAGGAUCACCCAUGUAGAAGGCUGAUUAA | 33.3 | 28.4 | – | – |
| CACAGGGAUUCAGGAUAUAUUAGCCGAGGCCGCGUAGAAGGGAAAUCCUGACAUGAGGAUCACCCAUGUCGACCCGCCUUCCAU | – | – | 48.6 | 48.5 |
| GUGCAUACGUGAGGAUAUGUAUUAGAUAGUGGUACAGAAGGCAUGUCUGAUGACAUGAGGAUCACCCAUGUUGGCACAGUGCGC | – | – | 59.7 | 29.6 |
| GCCAGGAUGUGAGGAUAUGCUGAGGAUAACUCAGCAGAAGGCACAUGAGGAUCACCCAUGUAAACUUAUCAUAAAUACCCUGGC | 14.3 | 21.2 | – | – |
| GGUUUUUCUGAGGAUAUUGCAUCACCCGAUUUAUAAGAAGGCAGAACAUGAGGAUCACCCAUGUGGGUUUCUAG | 19.4 | 24.8 | – | – |
| UGGUGGUAGCAGGAUAUGCUUGUUGUGUAGUUUGCAGAAGGGCUAACAUGAGGAUCACCCAUGUAAGAGGUGUU | 331 | 162 | – | – |
| GCAAAGCCUGACAUGAGGAUCACCCAUGUUAGAUUGUUAUGUCAGGAUAUUGUCUAGAACCUAGACAAGAAGGGAUGCUUUGCU | – | – | 337 | 26.4 |
| UUGGACGUCGUAGGAUAUGUAGGAUAUUCCUACAUGAGGAUCACCCAUGUUGACAUGGAAGACGGACAGAAGGACGAUGUCCAU | – | – | 490 | 12.8 |
| GGGUACAUCGGAGGAUAUCAUGUGAAUACAUGAGGAUCACCCAUGUCGAUGGAGACAUCGGAGAUUGAGAAGGCCGAUGUACCG | – | – | 446 | 15.1 |
| CUUCUCGUUGUGAGGAUAUCGUUUUCGUCUCGGAUCGAGAAGGCACAUGAGGAUCACCCAUGUUUGUUGUGGUU | 115 | 103 | – | – |
| CGCUAUGAUGGGUUUAAUGGAGCAUAGGAUAUGCUUGUACAUGAGGAUCACCCAUGUUAUAUUGUGCAGAAGGGUGCAUUUGCG | – | – | 433 | 157 |
| AAAACGUCAGGAUAUCCAAUAUAUGACAUGAGGAUCACCCAUGUUUCCACUCGUACCUCCGGAGAAGGGACUUUUU | 42.6 | 39.4 | – | – |
| UACUGGUGUGAGAAGGGACGUAUCUCCAUGAGGGUAGGGCUAUUAGAGAAGUCAGGAUAUCACAUGAGGAUCACCCAUGUGACG | 8.25 | 9.9 | – | – |
| UGGUACAUGGGAGGAUAUCAUGUGAGAACAUGAGGAUCACCCAUGUCGAUGGAGACAUCGGAGAUUGAGAAGGCCCAUGUACCU | – | – | 1210 | 63.8 |
| GGUCUGAUAUGAGGAUAUGCUCAGGAAUACUGAGCAGAAGGCAUGUGAAAACAUGAGGAUCACCCAUGUGAUCAAUACAGACCA | – | – | 147 | 23.7 |
| UUUGUGUAAGGAUAUCACUACCGGGUCCGGACGCCCGCAGAUGAGAAGGUACAUGAGGAUCACCCAUGUCCCUA | 19.7 | 26.4 | – | – |
| AGGAUAGGAAAAUUUGUCCAUUGUACAGAAGGCCAACAUGAGGAUCACCCAUGUAAGAAAAGGAUGGAGGAUAUGUAUAGGGCC | – | – | 37.6 | 10.6 |
